Source: PubChem (several laboratories)
UCH37 DUB inh: inhibitors of human UCH37 deubiquitinase, primary screen, biochemical, Ub-AMC cleavage, fluorescence. Ubiquitin carboxyl-terminal hydrolase isozyme L5 (Homo sapiens), Q9Y5K5. purified proteasome/UCH37. inhibition, % (concentration not given with the values). 0.33% of 330,000 active. AID 588478, 2011;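 active = mean inhibition over replicate wells above about 20%, limit read from the data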
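System: Proteasome-associated human UCH37 deubiquitinase; Input: 0.15 nM proteasome in added enzyme buffer; Also added: Ub-AMC substrate from 1 µM stock; Incubation: 30 min compound-proteasome preincubation then 25 min substrate reaction, room temperature; Detection: fluorescence, ex 355 nm, em 460 nm; Read-out: % inhibition of Ub-AMC cleavage fluorescence; Benchmarks: no-proteasome and no-compound wells.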
SIRT5 block: SIRT5 desuccinylase inhibitors, primary screen, biochemical, fluorescence imaging, single point, set 5; Purified SirT5, succinyl-peptide AMC, trypsin-coupled fluorescence; 1.1% of 330,000 active; NAD-dependent protein deacylase sirtuin-5, mitochondrial (Homo sapiens), Q9NXA8; AID 652115, 2013; inhibition, % at 15 µM; in the data active = inhibition above about 15%
CASP6 VEID inh: human caspase-6 inhibitors, primary screen, biochemical, VEID-R110 fluorescence, single point, set 2; P55212; purified caspase-6, Z-VEID-R110 cleavage fluorescence; inhibition, % at 12.5 µM; 0.53% of 350,000 active;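 active = mean inhibition across replicates at least about 35%, with every replicate also reaching that limit, limit read from the data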
NSD2 inh: NSD2 histone methyltransferase inhibitors, primary screen, biochemical, AlphaScreen, single concentration, set 2 | inhibition, % at 12.5 µM | 0.54% of 310,000 active | Histone-lysine N-methyltransferase NSD2 (Homo sapiens), O96028 | NSD2 peptide methylation, 120 min; in the data active = inhibition above about 50%
FGF22 binding: binders of human FGF22 protein, primary screen, FGF22 synaptogenesis inhibitor project, biophysical, thermal shift, single point. AID 651658, 2012. recombinant FGF22 thermal shift, SYPRO orange fluorescence; percent of sucrose octasulfate shift, DMSO zero. activity (Tm shift, normalised), % at 9.99 µM. 1.5% of 340,000 active;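 active = mean Tm shift, scaled 0 neutral to 100 positive control, at about 1.3% or above, every replicate too, limit read from the data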
Hits are given with their value; . = inactive; / = no result given; ! = a repeat was not active. Shown are actives, neighbours in structure and some others; about 2.6% of the full set was active somewhere.

SMILES	UCH37 DUB inh	SIRT5 block	CASP6 VEID inh	NSD2 inh	FGF22 binding
C[C@H]1CN([C@@H](C)CO)S(=O)(=O)c2ccc(/C=C/c3ccccc3)cc2O[C@@H]1CN(C)C(=O)Nc1ccc(F)cc1	/	28	.	/	.
COCC(=O)N1CC(=O)N2[C@H](C1)[C@@H](c1ccc(Br)cc1)[C@@H]2CO	/	.	.	/	.
O=C1c2ccccc2-c2nccnc21	.	/	/	/	/
Cc1cc2cc(CNC(=O)c3cccc([N+](=O)[O-])c3)ccc2n1C	.	.	.	/	.
CCS(=O)(=O)Nc1cccc(C2=NN(S(C)(=O)=O)C(c3ccccc3)C2)c1 (configuration not stated)	.	.	.	.	43
CN(C)C(=O)c1ccc(-c2ccc([C@H]3[C@H](CO)N4CCCCN(CCC(F)(F)F)C[C@@H]34)cc2)cc1	/	33.1	.	/	.
Cc1ccc(S(=O)(=O)NC(=O)Nc2ccc(C)cn2)cc1	/	98	.	/	.
O=C1O[C@@H](c2ccccc2)[C@@H](c2ccccc2)N2[C@@H](c3ccccc3OCCO)[C@]3(C(=O)Nc4ccc(C#CCCO)cc43)[C@@H](C(=O)O)[C@H]12	/	.	.	/	16.0
CCSC1=NCCN1S(=O)(=O)c1ccccc1	.	.	.	.	43.7
CC(C)CNc1ncnc2[nH]ncc12	.	/	.	.	44
CC(C(=O)Nc1ccc(S(=O)(=O)N2CCCC2)cc1)N(C)CC(=O)Nc1cccc(F)c1 (configuration not stated)	.	.	.	.	.
Cc1noc(C)c1NC(=O)N[C@@H]1CC[C@H](CCNC(=O)C2CCC2)O[C@H]1CO	/	.	.	/	.
O=S(=O)(c1ccccc1)N1CCCCN2[C@H](C1)[C@@H](c1ccc(-c3cncnc3)cc1)[C@@H]2CO	/	.	.	/	.
O=C(Nc1ccon1)C12CC3CC(C1)CC(n1cnc([N+](=O)[O-])n1)(C3)C2	.	.	.	.	.
COc1ccccc1-n1c(SCC(=O)O)nc2c(sc(=S)n2-c2ccc(C)c(C)c2)c1=O	.	16.9	.	.	.
CCn1c2ccccc2c2cc(C=Nn3cnnc3)ccc21	.	/	/	/	/
O=C(O)CCC(=O)OCCc1cc2ccccc2c(=O)o1	.	.	.	/	.
Cc1ccc(C[n+]2cc(-c3ccc(Cl)cc3)n3c2CCC3)cc1	.	.	.	.	.
COc1ccc(C(=O)NC(=S)NNC(=O)c2ccc(NC(C)=O)cc2)cc1Br	.	.	.	.	43.0
CCOC(=O)c1c(C)c(C(=O)NCc2ccccc2OC)c(C)n1C	.	.	.	.	/
C[C@H](CO)N1C[C@H](C)[C@H](CN(C)S(C)(=O)=O)Oc2ccc(NS(=O)(=O)c3cccs3)cc2CC1=O	/	.	.	/	.
O=C(C[C@@H]1CC[C@@H]2[C@H](COC[C@@H](O)CN2CC2CCOCC2)O1)NCC1CCCCC1	/	.	.	/	.
CC(=O)c1cc(C)ccc1OC(=O)CCN1C(=O)C2C3c4ccccc4C(c4ccccc43)C2C1=O (configuration not stated)	.	/	/	.	/
O=C(/C=C/c1ccccc1Cl)Nc1cccc(O)c1	.	.	.	.	.
CCc1ccc(NC(=O)CSc2nc3[nH]ncc3c(=O)[nH]2)cc1	.	.	.	.	43
SMILES	UCH37 DUB inh	SIRT5 block	CASP6 VEID inh	NSD2 inh	FGF22 binding
O=C(C[C@H]1CC[C@@H]2[C@H](COC[C@@H](O)CN2Cc2nccs2)O1)NCc1ccccc1Cl	/	.	.	/	.
C/C(=N/NC(=O)CSc1nc2ccccc2n1C)c1ccncc1	/	.	.	.	43
CO[C@H]1CN(C)C(=O)c2cc(NC(=O)Nc3ccccc3)ccc2OC[C@@H](C)N(CC2CC2)C[C@@H]1C	/	.	/	/	.
O=C(CN1CCN(C(c2ccccc2)c2ccccc2)CC1)Nc1ccc(N2CCOCC2)cc1	.	.	.	.	43
CCCN(C[C@H]1[C@H](c2ccccc2)[C@@H](CO)N1C(C)=O)C(=O)NC(C)C	/	33.4!	.	/	.
O=C(Nc1ccccc1F)c1cc2c(s1)-c1ccccc1S(=O)(=O)C2	.	24	.	.	.
CCOC(=O)NC(C)N1C(=O)C2C3C=CC(C3)C2C1=O (configuration not stated)	.	.	.	.	43.6
COc1cccc(/C=C/C(=O)OCC(=O)Nc2ccc(N3CCOCC3)cc2)c1OC	.	.	.	.	43.9
CN1CCN(c2ccccc2/C=N/NC(=O)c2cccnc2)CC1	/	.	.	.	.
Cc1cc(C(=O)NP(=O)(N2CCOCC2)N2CCOCC2)c(C)n1-c1ccc(Br)cc1	.	.	.	.	.
COc1ccccc1NC(=O)C(C)OC(=O)CCC1CCCCC1 (configuration not stated)	.	.	52.6	.	.
